From PubChem BioAssay
MrgX1 antag = antagonists of human MrgX1 receptor | MRGX1-HEK293 calcium flux, Fluo-4, BAM8-22 antagonism; stronger effect = lower value | 310,000 tested, 1.3% active | Q96LB2 | B-score at 10 µM | AID 588676;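 active = calcium-response B-score plate-corrected more than 3 library SD below zero, starting fluorescence within 5 deviations, no agonist response on first addition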;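 also: peak minus trough fluorescence over baseline after final BAM8-22 challenge near maximal dose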
Target sequence (Q96LB2 whole entry, looked up): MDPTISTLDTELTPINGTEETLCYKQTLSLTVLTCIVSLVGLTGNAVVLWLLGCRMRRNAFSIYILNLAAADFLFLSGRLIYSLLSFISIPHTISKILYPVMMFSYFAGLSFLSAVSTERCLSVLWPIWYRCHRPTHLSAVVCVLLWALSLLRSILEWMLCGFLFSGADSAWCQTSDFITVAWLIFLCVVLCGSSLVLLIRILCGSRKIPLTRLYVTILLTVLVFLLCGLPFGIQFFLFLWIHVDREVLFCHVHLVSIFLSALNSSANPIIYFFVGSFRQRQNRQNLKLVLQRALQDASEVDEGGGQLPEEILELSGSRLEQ
MrgX1 agonist = human MrgX1 receptor agonism, primary screen. Q96LB2. MrgX1-HEK293 cells, Fluo-4 calcium fluorescence, agonist mode; stronger effect = higher value. B-score at 10 µM. 310,000 tested, 0.44% active;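 active = calcium response B-score plate-corrected fluorescence ratio at least 3 library SD, with starting fluorescence B-score inside 5 SD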
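Test system: Stable human MrgX1 HEK293 cell line | Schedule: Overnight plating before 1 h dye loading | Read-out basis: Baseline-normalised fluorescence change ratio, B-scored | Detection: Kinetic calcium dye fluorescence, Fluo-4 NW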
MrgX1 PAM = human MrgX1 positive allosteric modulation, primary screen. 310,000 tested, 0.63% active. MrgX1-HEK293, Fluo-4 calcium flux, FDSS; stronger effect = higher value. B-score at 10 µM. AID 588675;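 active = plate-corrected calcium response at least 3 library SD above typical, normal starting fluorescence, not activating the receptor alone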;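 also: compound read alongside a low EC10 to EC30 dose of BAM8-22 agonist; peak minus trough fluorescence over baseline measured at the second addition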
RGS4 block = human RGS4 inhibition | HEK293 M3R/RGS4 inducible, Fluo-4 calcium flux; stronger effect = higher value; triggered by carbachol at its EC20 | B-score at 10 µM | 310,000 tested, 0.45% active;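 active = B-score, a plate-corrected calcium signal, over three deviations above library mean, with baseline fluorescence within five deviations of library mean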;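 also: RGS4 expression induced by doxycycline in cells with stable M3 receptor; B-score is computed from the integrated fluorescence ratio over baseline after carbachol; higher B-score means a larger calcium signal and so more RGS4 inhibition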
Target sequence (P49798 whole entry, looked up): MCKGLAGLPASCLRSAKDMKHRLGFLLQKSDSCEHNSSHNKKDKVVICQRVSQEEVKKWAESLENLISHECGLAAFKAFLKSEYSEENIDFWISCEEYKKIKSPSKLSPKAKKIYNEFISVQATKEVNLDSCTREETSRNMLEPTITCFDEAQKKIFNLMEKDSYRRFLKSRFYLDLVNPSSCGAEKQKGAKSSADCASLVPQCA
RGS4 act = potentiators or activators of RGS4 | HEK293 M3R/inducible RGS4, carbachol calcium flux Fluo4; stronger effect = lower value | B-score at 10 µM | 310,000 tested, 0.92% active;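 active = B-score of the integrated calcium signal more than 4 SD below the library mean, with starting fluorescence not abnormally high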;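 also: negative B-score means reduced calcium response which marks RGS4 activation or potentiation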
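Detection: kinetic calcium fluorescence imaging with Fluo4-AM dye, 2 µM / Material: HEK293 cells with stable M3R and inducible RGS4 / Schedule: recording 10 s baseline at 1 Hz, 100 s post-agonist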
The depositor's hits bear a star; i = inactive; . = no result given. Shown are actives, neighbours in structure and some others; about 3.5% of the full set was active somewhere.

SMILES | MrgX1 antag | MrgX1 agonist | MrgX1 PAM | RGS4 block | RGS4 act
Cc1cc(C)cc(N(CCC#N)C(=O)COC(=O)C2CCN(c3ccc(C(F)(F)F)cn3)CC2)c1 | i | i | i | i | -7*
Cc1ccc(NC(=O)c2oc3ccc(S(=O)(=O)N4CCOCC4)cc3c2C)c(C)c1 | i | i | i | i | i
Cc1ccc(S(=O)(=O)N(C)c2ccccc2C(=O)N2CCOCC2)cc1 | i | i | i | i | i
CCCc1ccc2oc(C(=O)N3CCNC(=O)C3CC(=O)OC)c(C)c2c1 (configuration not stated) | i | i | i | i | i
Cc1ccc(-n2nc(C)c(/C=N/NC(=O)c3cccnc3)c2Cl)cc1 | -4.8* | i | i | i | i
COc1ccc(CNC(=O)COc2ccc(S(=O)(=O)N3CCCCC3)cc2Cl)cc1 | i | i | i | i | -7.1*
O=C(C[n+]1ccccc1)Nc1ccc(Oc2ccccc2)cc1 | i | i | i | i | -7.6*
CN(C)CCCNC(=O)N1c2ccccc2C=Cc2ccccc21 | i | i | i | i | -7.2*
COc1ccccc1N1CCN(C(c2cccs2)C(C)NC(=O)c2ccncc2)CC1 (configuration not stated) | i | i | i | i | i
O=C(/C=C/c1cc(Br)ccc1O)c1ccco1 | i | 39* | i | i | i
Cc1ccc(CN2C3CCCC2CC(NC(=O)c2ccc(F)cc2)C3)cc1 (configuration not stated) | i | i | i | i | i
COc1ccc(-c2noc(CCC(=O)N3CCC(C)CC3)n2)cc1 | i | i | i | i | i
COc1ccc(CNC(=O)CN(Cc2ccccc2)S(=O)(=O)c2ccc(Cl)cc2)cc1 | -4.9* | i | i | i | i
O=C(c1ccccc1F)N1CCN(C(=O)C2CC2)CC1 | i | i | i | i | i
CCN(CC)c1ccc(/C=C(\C#N)C(N)=S)cc1 | i | i | i | i | i
O=[N+]([O-])c1cc([N+](=O)[O-])c2cc3ccccc3nc2c1 | i | 28* | i | 14* | i
O=C(O)c1cc(NS(=O)(=O)c2ccc(N3CCCCC3)c([N+](=O)[O-])c2)cc(C(=O)O)c1 | i | i | i | i | i
CCOC(=O)[C@@H]1[C@H]2COc3cc(OC)ccc3[C@H]2N2C(=O)N(c3ccc(C(F)(F)F)cc3)C(=O)[C@@]12C | i | i | i | i | i
COc1ccc(-c2noc(CCC(=O)N3CCN(Cc4ccccc4)CC3)n2)cc1 | -5.3* | i | i | i | i
Cc1ccccc1OCC(=O)Nc1cc(Cl)ccc1Oc1ccccc1 | i | i | i | i | i
CC(C)(C)NS(=O)(=O)c1cnc(Cl)c(Cl)c1 | i | i | i | i | i
CCN1CCN(Cc2ccc(NC(=O)c3ccc(C)c(/C=C/c4cnc(Nc5cc(N6CCNCC6)nc(C)n5)cn4)c3)cc2C(F)(F)F)CC1 | i | 27* | i | i | i
Cc1ccc(C(=O)/C=C/c2cc(Br)cc(Br)c2O)o1 | -5.3* | i | i | i | i
Cc1c(Br)c([N+](=O)[O-])nn1CC(=O)N1CCc2ccccc2C1 | i | i | i | i | i
CCn1cc(C(=O)NCc2ccc(OC)cc2)c(=O)c2ccc(C)nc21 | i | i | i | i | i
SMILES | MrgX1 antag | MrgX1 agonist | MrgX1 PAM | RGS4 block | RGS4 act
CCn1c(=NC(=O)c2ccc(S(=O)(=O)N(C)C)cc2)sc2cccc(OC)c21 | i | i | i | i | -7.2*
CCOc1cccc(CNCCO)c1OCc1ccc(Cl)cc1Cl | i | i | i | i | i
CC1(C)CC(=O)c2c(O)cc(O)cc2O1 | i | i | i | i | i
CCc1ccc2nc3sc(C(=O)N4CCc5ccccc54)c(N)c3cc2c1 | -7.7* | i | i | i | i
CCO[C@@H]1OC(C(=O)NCc2ccccc2)=C[C@H](c2coc3ccccc3c2=O)[C@H]1CCCO | -5.9* | i | i | i | i
Cc1ccc(C(=O)O/N=C(\N)c2nonc2N)cc1 | i | i | i | i | i
O=[N+]([O-])c1ccc(/C=C/C2=NN(c3ccccc3)C(c3ccco3)C2)cc1 (configuration not stated) | i | i | 9.7* | . | .
COc1cc2[nH]c(=O)n(CCCCCC(=O)N3CC=C(c4ccccc4)CC3)c(=O)c2cc1OC | i | i | i | i | -8.8*
Cc1onc(-c2ccccc2)c1C(=O)NC(=S)NNC(=O)c1ccc(O)cc1O | i | i | i | i | i
Cc1ccc(SCCNC(=O)c2ccc(C)c([N+](=O)[O-])c2)cc1 | i | i | i | i | -7*
CC(C)c1ccc(-c2csc(NC(=O)c3cccs3)c2C(=O)O)cc1 | -6.8* | i | 19* | i | i
COc1ccc(/C=C2\SC(=Nc3ccccc3)NC2=O)cc1 | i | i | i | i | i
Cc1ccc(-c2csc3ncnc(N4CCN(c5ccccc5O)CC4)c23)cc1 | i | i | i | i | i
CCNC(=O)/C(C#N)=C/c1c(N2CCN(c3cccc(Cl)c3)CC2)nc2c(C)cccn2c1=O | i | i | i | i | -11*
O=C(COc1ccc([N+](=O)[O-])cc1Cl)NCCc1ccccc1 | i | i | 9* | i | i
CN(C)c1ccc(/C=N/NC(=O)CNC(=O)/C=C/c2ccco2)cc1 | i | i | i | i | i
COc1cc(C(=O)Nc2nnc(C(F)(F)F)s2)c([N+](=O)[O-])cc1OC | -6.4* | i | i | i | i
O=C(O)CCC1c2cc3c4cc2OC2Oc5cc6c(cc51)C(CCC(=O)O)c1cc5c7cc1OC(O6)c1cc6cc(c1)Oc1cc(cc(C(=O)O)c1)Oc1cc8cc(c1)C(Oc1cc(c(cc1C5CCC(=O)O)C3CCC(=O)O)OC(O4)c1cc(cc(c1)Oc1cc(cc(C(=O)O)c1)O8)Oc1cc(cc(C(=O)O)c1)Oc1cc(cc2c1)Oc1cc(cc(C(=O)O)c1)O6)O7 (configuration not stated) | i | 29* | i | i | i
O=C(/C=C/c1ccc(Cl)cc1)NC1CC2CCC1C2 (configuration not stated) | i | i | 7.2* | i | i
COc1cc(C2SCC(=O)N2Cc2ccccc2)ccc1O (configuration not stated) | i | i | i | i | i
CC(OC(=O)c1ccccc1Br)C(=O)Nc1nc(-c2cccc([N+](=O)[O-])c2)cs1 (configuration not stated) | -5.5* | i | i | i | i
CCCCC1S/C(=N/N=C/c2ccc(OC)cc2)N(Cc2ccc(OC)cc2)C1=O (configuration not stated) | -5.3* | i | i | i | i
CCCCOc1ccc2c(c1)/C(=C(\C(Cl)=C(Cl)Cl)[N+](=O)[O-])N2 | i | 34* | i | i | i
Cc1ccc2nc(-c3ccc(N4C(=O)CC(N5CCC(C(N)=O)CC5)C4=O)cc3)sc2c1 (configuration not stated) | i | i | i | i | i
